Assay [1] deals with T1, 3-hydroxy-3-methylglutaryl-coenzyme A reductase (Rattus norvegicus, UniProt P51639).
T1 sequence (P51639 whole entry): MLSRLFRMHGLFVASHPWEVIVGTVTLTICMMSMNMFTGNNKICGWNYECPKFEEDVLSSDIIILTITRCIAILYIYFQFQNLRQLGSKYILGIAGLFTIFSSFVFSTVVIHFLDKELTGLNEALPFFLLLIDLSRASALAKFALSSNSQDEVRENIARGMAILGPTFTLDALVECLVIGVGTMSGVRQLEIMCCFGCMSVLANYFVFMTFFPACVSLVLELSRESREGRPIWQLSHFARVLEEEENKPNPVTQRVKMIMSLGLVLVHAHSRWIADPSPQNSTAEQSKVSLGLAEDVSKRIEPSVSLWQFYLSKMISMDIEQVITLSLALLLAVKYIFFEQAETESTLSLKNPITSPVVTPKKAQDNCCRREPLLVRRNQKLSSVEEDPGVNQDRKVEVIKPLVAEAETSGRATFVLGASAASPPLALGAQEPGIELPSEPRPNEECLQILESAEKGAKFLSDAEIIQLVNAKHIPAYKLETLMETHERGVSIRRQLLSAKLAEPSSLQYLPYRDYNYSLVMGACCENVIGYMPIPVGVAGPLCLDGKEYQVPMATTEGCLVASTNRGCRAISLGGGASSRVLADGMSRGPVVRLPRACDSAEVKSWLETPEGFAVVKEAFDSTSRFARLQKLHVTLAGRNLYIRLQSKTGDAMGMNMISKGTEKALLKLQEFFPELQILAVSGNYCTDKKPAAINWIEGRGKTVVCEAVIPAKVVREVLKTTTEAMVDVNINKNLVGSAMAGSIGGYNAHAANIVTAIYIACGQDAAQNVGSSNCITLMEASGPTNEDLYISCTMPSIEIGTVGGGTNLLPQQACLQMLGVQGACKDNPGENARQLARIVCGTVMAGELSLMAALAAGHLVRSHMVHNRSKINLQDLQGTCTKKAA
Briefly: In vitro inhibition of solubilized HMG-CoA reductase in rat liver.

Assay [2] has as its system Oryctolagus cuniculus. Briefly: Tested in vivo for hypocholesterolemic activity by measuring its ability to decrease serum total cholesterol, after oral administration of 75 mg/kg body wt. per day in normolipidemic NZW rabbits; More potent than compound 73. Set-up: dose 75 mg/kg, route oral. The assay is classed as functional, organism-based.
For assay [3], the species on record is Sus scrofa. Nature of the assay: Compound was tested for inhibition of Cu2+ catalyzed LDL oxidation and the potency relative to terbufucine was determined. The assay is classed as functional. The method, boiled down: (§1)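 Porcine plasma LDL isolated by sequential ultracentrifugation (density 1.019-1.063 g/mL), dialysed against PBS pH 7.4, then diluted to 0.1 mg/mL protein. Preincubated 1 h at 37 °C under N2 with compound in ethanol. Oxidised with 5 μM Cu2+ for 2 h at 37 °C in air. Fluorescence read at ex 365/em 430 nm.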

Assay [4] has as its system Rattus norvegicus. Briefly: Compound was tested for effect on serum LDL after oral administration of 30 mg/kg in male rats. The assay is classed as functional. The method, boiled down: (§2)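 Male HOE:WISKf (SPF 71) rats, initial body weight over 180 g, n = 10 per group, dosed once daily in the morning by gavage in polyethylene glycol 400 for 7 days; controls received vehicle. Fasted after last dose, bled retroorbitally 24 h later under mild ether. Liver and body weight recorded. Pooled group serum was ultracentrifuged into VLDL (<1.006), LDL (1.006-1.04) and HDL (1.04-1.21). Values are % change versus control.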

For assay [5], the species on record is Sus scrofa. Nature of the assay: In vitro inhibition of Cu2+ catalyzed LDL oxidation. The assay is classed as functional. The procedure, abridged:
as §1

In assay [6] the test system is Rattus norvegicus. Briefly: Compound was tested for effect on liver weight after oral administration of 30 mg/kg in male rats. The assay is classed as functional. The method, boiled down: as §2
For assay [7], the system named is Rattus norvegicus. Nature of the assay: Compound was tested for effect on body weight after oral administration of 30 mg/kg in male rats. The assay is classed as functional. The procedure, abridged:
as §2

The subject of assay [8] is Rattus norvegicus. Nature of the assay: Compound was tested for effect on serum VLDL after oral administration of 30 mg/kg in male rats. The assay is classed as functional. The method, boiled down:
as §2

The test system of assay [9] is Rattus norvegicus. Briefly: Compound was tested for effect on serum HDL after oral administration of 30 mg/kg in male rats. The assay is classed as functional. The method, boiled down:
as §2

The subject of assay [10] is Canis familiaris. Briefly: Tested in vivo for hypocholesterolemic activity by measuring its ability to decrease serum LDL-cholesterol, after oral administration of 30 mg/kg per day for 14 days in male Beagle dogs. The assay is classed as functional, Canis lupus familiaris. The method, boiled down: (§3)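 Male beagle dogs (n = 4) given neat compound in gelatine capsules daily at 3:00 p.m.; controls received empty capsules. After an overnight fast, venous blood was drawn at 8:00 a.m. Serum lipoproteins were separated by ultracentrifugation (densities 1.006/1.063/1.21). LDL-cholesterol reported as % change versus control.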

Assay [11] concerns Canis familiaris. Briefly: Tested in vivo for hypocholesterolemic activity by measuring its ability to decrease serum LDL-cholesterol, after oral administration of 5 mg/kg per day for 14 days in male Beagle dogs. The assay is classed as functional, Canis lupus familiaris. The method, boiled down: as §3
Assay [12] is filed under the species Sus scrofa. Briefly: In vitro inhibition of Cu2+ catalyzed LDL oxidation at 10e-5 M conc. The assay is classed as functional. The method, boiled down: as §1
Assay [13] is filed under the species Rattus norvegicus. Nature of the assay: In vitro inhibition of microsomal lipid peroxidation. The assay is classed as functional. The procedure, abridged:
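Rat liver microsomes in 50 mM Tris-HCl pH 7.4 with 100 mM KCl and 6.0 mM MgCl2, final protein 0.4 mg/mL. Peroxidation was started with ADP (2 mM)/FeCl3 (10 μM) plus an NADPH-regenerating system. Incubation 30 min at 37 °C with shaking. Thiobarbituric acid reactive substances were read at 535 nm.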

Assay [14] is filed under the species Rattus norvegicus. Briefly: Potency relative to mevinolin was determined with respect to IC50. […]. The assay is classed as functional.
In assay [15] the test system is Oryctolagus cuniculus. Briefly: Tested in vivo for hypocholesterolemic activity by measuring its ability to decrease serum total cholesterol, after oral administration of 10 mg/kg body wt. per day in normolipidemic NZW rabbits. The assay is classed as functional. The method, boiled down: (§4)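 NZW rabbits (n = 5 or 6) dosed orally daily for 10 days. Serum total cholesterol reported as % change versus control. For 20 mg/kg, that dose was given on days 11-20 after 10 mg/kg, with the value read on day 20. Error given as SEM.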

In assay [16] the test system is Canis familiaris. Briefly: Tested in vivo for hypocholesterolemic activity by measuring its ability to decrease serum LDL-cholesterol, after oral administration of 30 mg/kg per day for 21 days in male Beagle dogs. The assay is classed as functional, Canis lupus familiaris. The procedure, abridged:
as §3

Assay [17] relates to Oryctolagus cuniculus. Briefly: Tested in vivo for hypocholesterolemic activity by measuring its ability to decrease serum total cholesterol, after oral administration of 20 mg/kg body wt. per day in normolipidemic NZW rabbits. The assay is classed as functional. The procedure, abridged: as §4
Assay [18] has as its system Rattus norvegicus. Briefly: In vivo inhibition of hepatic cholesterol de novo synthesis in rat after oral administration of 5 mg/kg dose. The assay is classed as functional.

The structures appear in SMILES notation.

As for `CC(C)c1nc(C(C)(C)C)cc(-c2ccc(F)cc2)c1/C=C/[C@@H](O)C[C@@H](O)CC(=O)[O-].[Na+]`, the IC50 in assay [1] is 1 nM; in assay [2], “More potent than compound 73”.
`CC(C)(Sc1cc(C(C)(C)C)c(O)c(C(C)(C)C)c1)Sc1cc(C(C)(C)C)c(O)c(C(C)(C)C)c1` [PROBUCOL] yielded a Relative potency in assay [3] of 22. The Change in assay [4] was -24%; in [6], 5%; in [7] it was 5%; in assay [8] it was 4%; in assay [9], -11%. In assay [5], this compound had an IC50 of 500 nM.
As for `CC(C)c1cc(Sc2ccc(F)cc2)cc(-c2ccc(F)cc2)c1OCC1C[C@@H](O)CC(=O)O1` (some centres undefined), in assay [3], the Relative potency is recorded as under 0.1. Besides, the Change in assay [10] is given as -21%; in assay [11], -9%. Moreover, in assay [12], the inhibition at 10 µM amounted to 23%. Besides, the IC50 in assay [13] is over 10000 nM.
The compound `CC(C)c1cc(-c2ccc(F)cc2)cc(-c2ccc(F)cc2)c1OCC1C[C@@H](O)CC(=O)O1` (some centres undefined) displayed a Relative potency in [14] of 18. Also, the values for the Change in [15], in [16] and in assay [17] were -28%, 3% and -34%, respectively. Further, the Cholesterol in assay [18] is on record as 84.5%.

For the origin of these results see ChEMBL document CHEMBL1125911, “Synthesis and biological activity of new HMG-CoA reductase inhibitors. 3. Lactones of 6-phenoxy-3,5-dihydroxyhexanoic acids” (J Med Chem, 1991).
